According to BindingDB's records for doi:10.1021/acs.jmedchem.5b01723 (Uppsala University, 2016):

How the values were obtained:
Carbonic anhydrase 12 [1] = target: T1, Carbonic anhydrase 12 (Homo sapiens, UniProt O43570); experiment: Binding affinity to human recombinant CA12 catalytic domain assessed as dissociation rate constant after 30 secs by surface plasmon resonance assay
Carbonic anhydrase 7 [2] = target: T2, Carbonic anhydrase 7 (Homo sapiens, UniProt P43166); experiment: Binding affinity to human recombinant CA7 assessed as dissociation rate constant after 30 secs by surface plasmon resonance assay
T2 sequence (P43166 whole entry): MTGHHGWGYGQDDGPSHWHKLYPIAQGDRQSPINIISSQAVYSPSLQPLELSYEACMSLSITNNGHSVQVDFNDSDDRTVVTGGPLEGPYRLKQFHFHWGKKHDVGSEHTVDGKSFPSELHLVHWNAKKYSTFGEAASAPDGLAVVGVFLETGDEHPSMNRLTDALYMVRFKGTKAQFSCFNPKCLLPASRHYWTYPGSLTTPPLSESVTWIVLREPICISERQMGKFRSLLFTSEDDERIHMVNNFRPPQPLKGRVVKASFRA

Carbonic anhydrase 7 [3] = target: T2, Carbonic anhydrase 7; experiment: Binding affinity to human recombinant CA7 assessed as association rate constant after 30 secs by surface plasmon resonance assay; details: read-out: kon (M-1-s-1)
Carbonic anhydrase 12 [4] = target: T1, Carbonic anhydrase 12; experiment: Binding affinity to human recombinant CA12 catalytic domain assessed as association rate constant after 30 secs by surface plasmon resonance assay; details: read-out: kon (M-1-s-1)
Carbonic anhydrase 2 [5] = target: T3, Carbonic anhydrase 2 (Homo sapiens, UniProt P00918); experiment: Binding affinity to human recombinant CA2 expressed in Escherichia coli assessed as association rate constant after 30 secs by surface plasmon resonance assay; details: read-out: kon (M-1-s-1)
Carbonic anhydrase 2 [6] = target: T3, Carbonic anhydrase 2; experiment: Binding affinity to human recombinant CA2 expressed in Escherichia coli assessed as dissociation rate constant after 30 secs by surface plasmon resonance assay
Carbonic anhydrase 13 [7] = target: T4, Carbonic anhydrase 13 (Homo sapiens, UniProt Q8N1Q1); experiment: Binding affinity to human recombinant CA13 assessed as dissociation rate constant after 30 secs by surface plasmon resonance assay
T4 sequence (Q8N1Q1 whole entry): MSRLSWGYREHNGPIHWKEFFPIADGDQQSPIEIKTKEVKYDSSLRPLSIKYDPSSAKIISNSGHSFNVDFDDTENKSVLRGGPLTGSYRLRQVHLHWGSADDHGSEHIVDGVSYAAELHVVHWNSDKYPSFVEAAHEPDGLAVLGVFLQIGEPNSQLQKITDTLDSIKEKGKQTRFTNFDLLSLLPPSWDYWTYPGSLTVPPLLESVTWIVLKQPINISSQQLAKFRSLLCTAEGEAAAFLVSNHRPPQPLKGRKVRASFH

Carbonic anhydrase 13 [8] = target: T4, Carbonic anhydrase 13; experiment: Binding affinity to human recombinant CA13 assessed as association rate constant after 30 secs by surface plasmon resonance assay; details: read-out: kon (M-1-s-1)
Carbonic anhydrase 1 [9] = target: T5, Carbonic anhydrase 1 (Homo sapiens, UniProt P00915); experiment: Binding affinity to human recombinant CA1 expressed in Escherichia coli assessed as dissociation rate constant after 30 secs by surface plasmon resonance assay
T5 sequence (P00915 whole entry): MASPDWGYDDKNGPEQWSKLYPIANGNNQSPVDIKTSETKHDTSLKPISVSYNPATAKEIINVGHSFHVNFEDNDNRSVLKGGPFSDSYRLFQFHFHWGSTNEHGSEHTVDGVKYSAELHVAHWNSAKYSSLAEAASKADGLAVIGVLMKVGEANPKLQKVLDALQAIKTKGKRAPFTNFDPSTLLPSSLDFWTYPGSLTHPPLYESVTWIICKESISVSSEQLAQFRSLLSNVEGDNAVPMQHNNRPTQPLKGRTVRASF
In short: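 CA I immobilized by amine coupling (75 µg mL−1 in 10 mM sodium acetate, pH 5) to about 6000 RU. SPR run at 25 °C in PBST with 2 % DMSO, pH 7.4. Ligand given as 2-fold series, 15.6–2000 nM, at 30 or 90 µL min−1. Association 30 s, dissociation 180 s; sulphanilamide 200 µM regeneration where needed. kd from non-linear fit to one-step binding with mass transport.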

Carbonic anhydrase 1 [10] = target: T5, Carbonic anhydrase 1; experiment: Binding affinity to human recombinant CA1 expressed in Escherichia coli assessed as association rate constant after 30 secs by surface plasmon resonance assay
In short: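 Full-length enzyme amine-coupled to a carboxymethyl-dextran chip (75 µg/mL in 10 mM sodium acetate pH 5, about 6000 RU). SPR at 25 °C in PBST pH 7.4 with 2% DMSO. Ligands injected as 2-fold series, 15.6–2000 nM, at 30 or 90 µL/min. Association 30 s, dissociation 180 s. Regeneration with 200 µM sulphanilamide. ka from non-linear fit to a one-step binding model with mass transport.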

T1 sequence (O43570 whole entry, the tested form may be a part): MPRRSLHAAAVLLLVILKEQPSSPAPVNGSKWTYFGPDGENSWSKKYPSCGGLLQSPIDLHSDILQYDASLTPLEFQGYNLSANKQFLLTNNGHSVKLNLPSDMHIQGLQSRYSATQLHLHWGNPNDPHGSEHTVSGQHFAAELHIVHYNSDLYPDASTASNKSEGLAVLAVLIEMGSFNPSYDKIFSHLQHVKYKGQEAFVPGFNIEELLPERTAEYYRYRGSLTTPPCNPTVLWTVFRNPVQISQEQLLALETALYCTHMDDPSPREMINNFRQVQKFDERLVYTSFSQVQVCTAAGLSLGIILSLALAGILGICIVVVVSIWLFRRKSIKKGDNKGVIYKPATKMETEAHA

Row | koff (Carbonic anhydrase 12 [1]) [s⁻¹] | koff (Carbonic anhydrase 7 [2]) [s⁻¹] | kon (Carbonic anhydrase 7 [3]) [M⁻¹ s⁻¹] | kon (Carbonic anhydrase 12 [4]) [M⁻¹ s⁻¹] | kon (Carbonic anhydrase 2 [5]) [M⁻¹ s⁻¹] | koff (Carbonic anhydrase 2 [6]) [s⁻¹] | koff (Carbonic anhydrase 13 [7]) [s⁻¹] | kon (Carbonic anhydrase 13 [8]) [M⁻¹ s⁻¹] | koff (Carbonic anhydrase 1 [9]) [s⁻¹] | kon (Carbonic anhydrase 1 [10]) [M⁻¹ s⁻¹] | SMILES
1 | 0.011 | – | – | 180000 | – | – | – | – | – | – | CC(C)(C)Nc1c(F)c(S(N)(=O)=O)c(F)c(F)c1S(=O)(=O)CCc1ccccc1 [carbonic anhydrase (CA) inhibitors, benzenesulphonamide ligand, 15]
2 | – | 0.14 | 30000 | – | 390000 | 0.026 | 0.022 | 100000 | 0.0066 | 110000 | COc1ccc(CNc2c(F)c(F)c(F)c(F)c2S(N)(=O)=O)cc1 [carbonic anhydrase (CA) inhibitors, benzenesulphonamide ligand, 15]
3 | 0.041 | 0.071 | 2.6e+06 | 880000 | 1.4e+06 | 0.0093 | 0.011 | 920000 | – | – | NS(=O)(=O)c1c(F)c(F)c(N2CCCCC2)c(F)c1F [carbonic anhydrase (CA) inhibitors, benzenesulphonamide ligand, 16]

The remaining lines, values behind:

Row | SMILES | koff (Carbonic anhydrase 12 [1]) [s⁻¹] | koff (Carbonic anhydrase 7 [2]) [s⁻¹] | kon (Carbonic anhydrase 7 [3]) [M⁻¹ s⁻¹] | kon (Carbonic anhydrase 12 [4]) [M⁻¹ s⁻¹] | kon (Carbonic anhydrase 2 [5]) [M⁻¹ s⁻¹] | koff (Carbonic anhydrase 2 [6]) [s⁻¹] | koff (Carbonic anhydrase 13 [7]) [s⁻¹] | kon (Carbonic anhydrase 13 [8]) [M⁻¹ s⁻¹] | koff (Carbonic anhydrase 1 [9]) [s⁻¹] | kon (Carbonic anhydrase 1 [10]) [M⁻¹ s⁻¹]
4 | CCCSc1c(F)c(F)c(S(N)(=O)=O)c(NC2CCCCCCC2)c1F [carbonic anhydrase (CA) inhibitors, benzenesulphonamide ligand, 12] | 0.05 | 0.01 | 20000 | 130000 | – | – | – | – | – | –
5 | CCCS(=O)(=O)c1c(F)c(F)c(S(N)(=O)=O)c(F)c1NC1CCCCCCC1 [carbonic anhydrase (CA) inhibitors, benzenesulphonamide ligand, 13] | – | 0.002 | 49000 | – | 86000 | 0.0087 | 0.0079 | 510000 | – | –
6 | CNc1c(F)c(S(N)(=O)=O)c(F)c(F)c1S(=O)(=O)CCc1ccccc1 [carbonic anhydrase (CA) inhibitors, benzenesulphonamide ligand, 14] | 0.14 | 0.013 | 290000 | 1.5e+06 | 1.3e+06 | 0.0082 | – | – | 0.01 | 390000
